Laboratory results reported in ChEMBL document CHEMBL1129400 (J Med Chem, 1996).

Columns and labels:
D(2) dopamine receptor = D(2) dopamine receptor (Rattus norvegicus, UniProt P61169); assay: Compound was tested for binding affinity against native Dopamine receptor D2 from rat striatum using radioligand [3H]-spiperone)
Summary of the method: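 Rat striatal membranes were prepared in Tris-HCl pH 7.4 with 10 µM pargyline, 0.1% ascorbic acid, 120 mM NaCl, 5 mM KCl, 2 mM CaCl2 and 1 mM MgCl2. Filtration and scintillation counting followed. Ki was obtained from the curve-fitted IC50 via Cheng-Prusoff; values are mean pKi ± SE.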

[1] = target: T1, 5-hydroxytryptamine receptor 1A (Rattus norvegicus, UniProt P19327); assay: Binding affinity against native 5-HT1A-receptors from rat hippocampus using radioligand ([3H]8-hydroxy-2-(di-n-propylamino)-tetraline) binding assay; format: tissue-based
T1 sequence (P19327 whole entry): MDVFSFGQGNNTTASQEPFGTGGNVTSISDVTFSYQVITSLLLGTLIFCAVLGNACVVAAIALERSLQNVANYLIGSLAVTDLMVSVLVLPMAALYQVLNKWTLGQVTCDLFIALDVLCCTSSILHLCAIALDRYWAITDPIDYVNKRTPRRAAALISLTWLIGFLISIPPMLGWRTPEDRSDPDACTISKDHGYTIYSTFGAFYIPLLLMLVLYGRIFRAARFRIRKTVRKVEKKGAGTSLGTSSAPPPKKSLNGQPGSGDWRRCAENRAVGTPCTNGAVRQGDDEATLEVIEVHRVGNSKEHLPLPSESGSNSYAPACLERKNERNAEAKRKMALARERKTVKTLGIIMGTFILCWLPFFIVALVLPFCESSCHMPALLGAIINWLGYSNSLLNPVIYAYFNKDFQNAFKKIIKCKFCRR

[2] = target: T2, Adrenergic receptor alpha-2 (Rattus norvegicus, UniProt P22086+P19328+P22909); assay: Binding affinity against native Alpha-2 adrenergic receptor from rat cerebral cortex using radioligand ([3H]rauwolscine) binding assay; format: tissue-based
T2 sequence (P22086 whole entry): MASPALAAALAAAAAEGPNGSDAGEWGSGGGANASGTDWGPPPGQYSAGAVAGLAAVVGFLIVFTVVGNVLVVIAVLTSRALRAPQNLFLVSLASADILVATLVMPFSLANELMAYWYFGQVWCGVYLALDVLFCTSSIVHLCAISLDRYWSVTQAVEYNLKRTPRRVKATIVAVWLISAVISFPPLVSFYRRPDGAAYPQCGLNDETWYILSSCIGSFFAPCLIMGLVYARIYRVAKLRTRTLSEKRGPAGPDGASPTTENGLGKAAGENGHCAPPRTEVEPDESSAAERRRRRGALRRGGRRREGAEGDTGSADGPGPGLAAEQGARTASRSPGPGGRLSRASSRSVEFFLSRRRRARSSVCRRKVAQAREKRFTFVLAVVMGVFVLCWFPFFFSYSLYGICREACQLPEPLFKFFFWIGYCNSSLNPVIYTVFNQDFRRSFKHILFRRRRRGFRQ
T2 sequence (P19328 whole entry): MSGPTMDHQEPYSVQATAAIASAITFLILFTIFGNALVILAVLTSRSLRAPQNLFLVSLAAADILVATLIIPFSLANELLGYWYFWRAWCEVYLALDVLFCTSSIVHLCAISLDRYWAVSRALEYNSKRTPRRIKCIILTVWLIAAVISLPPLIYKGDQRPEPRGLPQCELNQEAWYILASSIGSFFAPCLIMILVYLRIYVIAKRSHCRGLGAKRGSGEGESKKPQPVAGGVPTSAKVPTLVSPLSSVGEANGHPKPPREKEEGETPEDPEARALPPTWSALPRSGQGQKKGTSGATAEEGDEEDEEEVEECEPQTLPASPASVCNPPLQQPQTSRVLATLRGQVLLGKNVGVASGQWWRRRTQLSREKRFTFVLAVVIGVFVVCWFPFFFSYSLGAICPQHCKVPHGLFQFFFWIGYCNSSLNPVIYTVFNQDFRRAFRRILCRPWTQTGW
T2 sequence (P22909 whole entry): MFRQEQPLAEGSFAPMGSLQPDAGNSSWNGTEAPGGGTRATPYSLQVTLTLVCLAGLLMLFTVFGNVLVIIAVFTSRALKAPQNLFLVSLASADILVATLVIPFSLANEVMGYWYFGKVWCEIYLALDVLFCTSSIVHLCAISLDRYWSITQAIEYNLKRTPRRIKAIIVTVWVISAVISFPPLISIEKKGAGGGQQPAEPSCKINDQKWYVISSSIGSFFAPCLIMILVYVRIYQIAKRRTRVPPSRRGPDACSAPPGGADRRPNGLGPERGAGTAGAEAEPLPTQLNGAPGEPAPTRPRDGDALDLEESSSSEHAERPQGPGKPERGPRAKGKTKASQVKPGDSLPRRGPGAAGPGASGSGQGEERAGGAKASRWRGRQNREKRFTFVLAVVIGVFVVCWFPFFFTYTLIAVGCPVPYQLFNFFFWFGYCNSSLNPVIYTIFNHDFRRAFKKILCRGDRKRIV

[3] = target: T3, Alpha-1A adrenergic receptor (Homo sapiens, UniProt P35348); assay: Compound was tested for binding affinity against human hippocampus Alpha-1A adrenergic receptor using radioligand ([3H]prazosin) binding assay
T3 sequence (P35348 whole entry): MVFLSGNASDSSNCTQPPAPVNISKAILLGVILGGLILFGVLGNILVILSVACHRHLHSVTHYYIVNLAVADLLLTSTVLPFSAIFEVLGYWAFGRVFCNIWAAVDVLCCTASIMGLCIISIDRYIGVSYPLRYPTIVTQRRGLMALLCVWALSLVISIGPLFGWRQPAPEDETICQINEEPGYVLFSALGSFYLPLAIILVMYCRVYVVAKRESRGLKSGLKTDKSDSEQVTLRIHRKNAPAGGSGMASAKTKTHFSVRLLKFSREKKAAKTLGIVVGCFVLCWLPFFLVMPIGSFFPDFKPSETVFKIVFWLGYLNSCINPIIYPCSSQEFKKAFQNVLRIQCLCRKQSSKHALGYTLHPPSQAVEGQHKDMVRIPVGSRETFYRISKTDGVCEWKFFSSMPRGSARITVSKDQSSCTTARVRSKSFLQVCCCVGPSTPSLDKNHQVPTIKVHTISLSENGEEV
Summary of the method: (§1)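 Membranes (30 µg protein) came from CHO cells stably transfected with the human α1-adrenoceptor subtype gene. […] Nonspecific binding was defined with 10 µM phentolamine. Filtration on PEI-treated filters followed. Ki came from the fitted IC50 via Cheng-Prusoff.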

[4] = target: T4, Alpha-1D adrenergic receptor (Homo sapiens, UniProt P25100); assay: Compound was tested for binding affinity against human hippocampus Alpha-1D adrenergic receptor using radioligand ([3H]prazosin) binding assay; summary of the method: as §1
T4 sequence (P25100 whole entry): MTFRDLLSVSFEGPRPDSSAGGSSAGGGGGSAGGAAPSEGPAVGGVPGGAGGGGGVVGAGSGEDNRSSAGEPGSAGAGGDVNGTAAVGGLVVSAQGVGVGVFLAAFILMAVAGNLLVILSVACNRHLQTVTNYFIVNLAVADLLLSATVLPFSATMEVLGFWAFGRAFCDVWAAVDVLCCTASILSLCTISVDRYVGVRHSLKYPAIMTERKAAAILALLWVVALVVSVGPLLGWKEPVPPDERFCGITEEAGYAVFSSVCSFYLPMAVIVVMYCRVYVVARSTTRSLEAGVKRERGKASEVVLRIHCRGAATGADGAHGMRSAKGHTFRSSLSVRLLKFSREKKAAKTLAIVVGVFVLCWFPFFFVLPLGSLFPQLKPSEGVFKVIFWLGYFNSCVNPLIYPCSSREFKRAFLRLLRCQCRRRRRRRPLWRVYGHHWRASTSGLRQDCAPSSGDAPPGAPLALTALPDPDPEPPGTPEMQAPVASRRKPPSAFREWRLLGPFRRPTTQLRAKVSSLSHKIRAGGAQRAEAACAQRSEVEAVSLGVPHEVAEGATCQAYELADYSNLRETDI

[5] = target: T5, Alpha-1B adrenergic receptor (Homo sapiens, UniProt P35368); assay: Compound was tested for binding affinity against […] Alpha-1B adrenergic receptor using radioligand ([3H]-prazosin) binding assay; summary of the method: as §1
T5 sequence (P35368 whole entry): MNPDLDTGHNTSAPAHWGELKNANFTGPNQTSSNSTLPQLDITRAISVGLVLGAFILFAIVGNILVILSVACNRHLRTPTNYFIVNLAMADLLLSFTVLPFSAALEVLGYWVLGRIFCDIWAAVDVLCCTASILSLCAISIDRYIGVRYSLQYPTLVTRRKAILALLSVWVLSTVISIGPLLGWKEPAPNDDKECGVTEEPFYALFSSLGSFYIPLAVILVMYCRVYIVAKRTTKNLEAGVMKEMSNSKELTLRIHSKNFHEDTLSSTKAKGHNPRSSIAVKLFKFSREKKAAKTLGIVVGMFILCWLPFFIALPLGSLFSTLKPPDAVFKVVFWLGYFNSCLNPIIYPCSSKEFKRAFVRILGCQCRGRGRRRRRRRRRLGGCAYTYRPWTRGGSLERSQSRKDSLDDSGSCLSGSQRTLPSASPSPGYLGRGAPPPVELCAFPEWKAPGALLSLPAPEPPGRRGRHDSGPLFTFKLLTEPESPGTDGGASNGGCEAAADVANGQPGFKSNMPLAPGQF

[6] = target: T6, Alpha-1A adrenergic receptor (Bos taurus, UniProt P18130); assay: Compound was tested for binding affinity against cloned Alpha-1A adrenergic receptor from bovine brain using radioligand ([3H]prazosin) binding assay
T6 sequence (P18130 whole entry): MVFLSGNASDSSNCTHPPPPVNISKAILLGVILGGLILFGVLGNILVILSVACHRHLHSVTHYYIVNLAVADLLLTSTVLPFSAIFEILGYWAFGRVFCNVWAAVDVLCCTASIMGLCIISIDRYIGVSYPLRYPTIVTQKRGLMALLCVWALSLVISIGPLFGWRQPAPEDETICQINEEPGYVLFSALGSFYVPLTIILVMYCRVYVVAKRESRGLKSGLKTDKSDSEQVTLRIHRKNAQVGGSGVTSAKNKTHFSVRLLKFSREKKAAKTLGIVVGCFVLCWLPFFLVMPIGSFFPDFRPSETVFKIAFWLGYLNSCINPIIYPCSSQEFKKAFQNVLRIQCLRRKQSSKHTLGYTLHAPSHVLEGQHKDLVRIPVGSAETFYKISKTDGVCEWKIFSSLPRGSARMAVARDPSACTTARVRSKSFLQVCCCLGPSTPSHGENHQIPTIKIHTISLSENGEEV

Chain of D(2) dopamine receptor (P61169 whole entry): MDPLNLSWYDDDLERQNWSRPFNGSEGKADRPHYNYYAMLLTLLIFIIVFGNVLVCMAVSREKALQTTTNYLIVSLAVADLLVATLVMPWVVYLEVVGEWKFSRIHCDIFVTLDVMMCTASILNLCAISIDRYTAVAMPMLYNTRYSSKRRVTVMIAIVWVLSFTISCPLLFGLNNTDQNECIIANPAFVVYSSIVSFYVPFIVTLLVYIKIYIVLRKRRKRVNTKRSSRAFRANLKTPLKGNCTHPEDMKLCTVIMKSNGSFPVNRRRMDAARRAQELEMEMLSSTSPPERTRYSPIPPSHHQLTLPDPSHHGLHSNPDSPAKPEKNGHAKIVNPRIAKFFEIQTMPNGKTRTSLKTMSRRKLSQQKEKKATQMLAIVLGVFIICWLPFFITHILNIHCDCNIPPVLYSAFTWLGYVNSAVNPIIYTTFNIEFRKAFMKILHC

| SMILES | Ki (D(2) dopamine receptor) [µM] | Ki [1] [µM] | Log Ki [2] | Ki [3] [µM] | Ki [4] [µM] | Ki [5] [µM] | Ki [6] [µM] |
| --- | --- | --- | --- | --- | --- | --- | --- |
| COc1cc2nc(N3CCN(C(=O)c4ccco4)[C@@H]4CCCC[C@@H]43)nc(N)c2cc1OC | 8.32 | 12.9 | -6.13 | 0.0123 | 0.00324 | 0.000135 |  |
| O=C(CCCN1CCC2(CC1)C(=O)NCN2c1ccccc1)c1ccc(F)cc1 [SPIPERONE] |  | 0.0251 |  |  |  |  | 0.0135 |
| COc1cc2nc(N3CCN(C(=O)c4ccco4)[C@H]4CCCC[C@H]43)nc(N)c2cc1OC [CYCLAZOSIN] | > 10 | 6.17 | -5.86 |  |  |  |  |
| COc1cc2nc(N3CCN(C(=O)c4ccco4)C4CCCCC43)nc(N)c2cc1OC (racemic) | > 10 | 6.92 | -6.17 |  |  |  |  |
| COc1cc2nc(N3CCN(C(=O)c4ccco4)CC3)nc(N)c2cc1OC [PRAZOSIN] | > 10 | 2.34 |  |  |  |  |  |
